Columns and labels:
Type in all cases: functional
Mus musculus [1] = test: BDF1 male mice were administered with 250 mg/kg intraperitoneally and percent change in iron levels was determined in Feces; details: route intraperitoneal
In short: (§1)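 Male BDF1 mice were hypertransfused with washed, heat-treated (50 °C, 30 min) canine red cells. Starting 2 days after the last transfusion, they received one ip injection daily for 7 days, in distilled water or an aqueous suspension with Polysorbate 80 (2% final). Group urine was collected every 24 h. Feces were digested in 1 N HCl (90 °C, 30 min, triplicate). Liver and spleen were homogenized. Iron was measured by atomic absorption and reported as % change vs transfused controls.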

Mus musculus [2] = test: BDF1 male mice were administered with 250 mg/kg intraperitoneally and percent change in iron levels was determined in Liver; details: route intraperitoneal; in short: as §1
Mus musculus [3] = test: BDF1 male mice were administered with 250 mg/kg intraperitoneally and percent change in iron levels was determined in Spleen; details: route intraperitoneal; in short: as §1
Mus musculus [4] = test: BDF1 male mice were administered with 250 mg/kg intraperitoneally and percent change in iron levels was determined in Urine; details: route intraperitoneal; in short: as §1
Mus musculus [5] = test: BDF1 male mice were administered with 250 mg/kg intraperitoneally and number of survivors was determined out of 240 tested; details: route intraperitoneal
In short: (§2)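 Male BDF1 mice were iron-loaded by transfusion of canine red cells. The cells were heparinised, washed twice in isotonic saline and heated at 50 °C for 30 min. Dosing started two days after the last transfusion, once daily for 7 consecutive days. Compounds were given in distilled water or as a fine aqueous suspension with Polysorbate 80 (2% final). Toxic signs were recorded daily and survivors counted per group.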

Mus musculus [6] = test: BDF1 male mice were administered with 200 mg/kg po and percent change in iron levels was determined in Feces
In short: (§3)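 Hypertransfused male BDF1 mice (canine red cells, washed and heated at 50 °C for 30 min) were dosed orally for 7 days with compound in distilled water or a fine suspension with Polysorbate 80 (2% final). Daily group urine and pooled feces (1 N HCl digest, 90 °C, 30 min, triplicate) were collected, and liver and spleen were homogenized. Iron was measured by atomic absorption and reported as % change vs transfused control.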

Mus musculus [7] = test: BDF1 male mice were administered with 200 mg/kg po and percent change in iron levels was determined in Liver; in short: as §3
Mus musculus [8] = test: BDF1 male mice were administered with 200 mg/kg po and percent change in iron levels was determined in spleen; in short: as §3
Mus musculus [9] = test: BDF1 male mice were administered with 200 mg/kg poand percent change in iron levels was determined in Urine; in short: as §3
Mus musculus [10] = test: BDF1 male mice were administered with the compound and number of survivors was determined at a dose 200 mg/kg po; in short: as §2

CC(=O)N(O)CCCCCNC(=O)CCC(=O)N(O)CCCCCNC(=O)CCC(=O)N(O)CCCCCN [DEFEROXAMINE]
Iron change (Mus musculus [1]): 7%
Iron change (Mus musculus [2]): -24%
Iron change (Mus musculus [3]): 2%
Iron change (Mus musculus [4]): 270%
No. of survivors (Mus musculus [5]): 240

CC(=O)Oc1ccccc1CN(CCN(CC(=O)OC(C)(C)C)Cc1ccccc1OC(C)=O)CC(=O)OC(C)(C)C
Iron change (Mus musculus [6]): -1%
Iron change (Mus musculus [7]): 16%
Iron change (Mus musculus [8]): -6%
Iron change (Mus musculus [9]): -4%
No. of survivors (Mus musculus [10]): 10

From ChEMBL document CHEMBL1123309, “Esters and lactones of phenolic amino carboxylic acids: prodrugs for iron chelation” (J Med Chem, 1986)
